Converted amounts (≈) assume the structure as drawn.
How the values were obtained:
[1] = test system: Candida tropicalis; test: Antifungal activity against Candida tropicalis 156 after 24 hr by microdilution broth method; type: functional; conditions: Candida tropicalis, 156, 24 h
Procedure, shortened: (§1)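 Broth microdilution in RPMI 1640 buffered to pH 7.0 with 0.165 M MOPS; compounds dissolved in DMSO; drug-free controls included. Strains were kept on Sabouraud dextrose agar at 4 °C and passaged onto SDA before testing. Yeasts, conidia or sporangiospores were suspended in 0.85% saline to a stock of 1.0–5.0×10⁵ cfu ml⁻¹, then diluted 1:20 in medium. Plates were incubated statically at 35 °C.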

[2] = test system: Candida albicans; test: Antifungal activity against Candida albicans ATCC 44859 after 48 hr by microdilution broth method; type: functional; conditions: ATCC 44859, 48 h; procedure, shortened: as §1
[3] = test system: Candida albicans; test: Antifungal activity against Candida albicans ATCC 44859 after 24 hr by microdilution broth method; type: functional; conditions: ATCC 44859, 24 h; procedure, shortened: as §1
[4] = test system: Mycobacterium tuberculosis; test: Antimycobacterial activity against Mycobacterium tuberculosis H37Rv ATCC 27294 at 12.5 ug/ml by microplate alamar blue assay relative to control; type: functional
[5] = test system: Trichophyton mentagrophytes; test: Antifungal activity against Trichophyton mentagrophytes 445 after 72 hr by microdilution broth method; type: functional; conditions: Trichophyton mentagrophytes, 445, 72 h
Procedure, shortened: (§2)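 Broth microdilution in RPMI 1640 buffered to pH 7.0 with 0.165 M MOPS; compounds in DMSO, with compound-free controls. Strain subcultured and kept on Sabouraud dextrose agar at 4 °C. Conidia were suspended in sterile 0.85% saline, counted in a Bürker chamber to 1.0–5.0×10⁵ cfu ml⁻¹ stock, and diluted 1:20 in medium. Static incubation at 35 °C. MIC is 80% growth inhibition versus control.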

[6] = test system: Lichtheimia corymbifera; test: Antifungal activity against Lichtheimia corymbifera 272 after 48 hr by microdilution broth method; type: functional; conditions: Lichtheimia corymbifera, 272, 48 h; procedure, shortened: as §1
[7] = test system: Lichtheimia corymbifera; test: Antifungal activity against Lichtheimia corymbifera 272 after 24 hr by microdilution broth method; type: functional; conditions: Lichtheimia corymbifera, 272, 24 h; procedure, shortened: as §1
[8] = test system: Aspergillus fumigatus; test: Antifungal activity against Aspergillus fumigatus 231 after 24 hr by microdilution broth method; type: functional; conditions: Aspergillus fumigatus, 231, 24 h; procedure, shortened: as §1
[9] = test system: Aspergillus fumigatus; test: Antifungal activity against Aspergillus fumigatus 231 after 48 hr by microdilution broth method; type: functional; conditions: Aspergillus fumigatus, 231, 48 h; procedure, shortened: as §1
[10] = test system: Trichophyton mentagrophytes; test: Antifungal activity against Trichophyton mentagrophytes 445 after 120 hr by microdilution broth method; type: functional; conditions: Trichophyton mentagrophytes, 445, 120 h; procedure, shortened: as §2
[11] = test system: Trichosporon beigelii; test: Antifungal activity against Trichosporon beigelii 1188 after 48 hr by microdilution broth method; type: functional; conditions: Trichosporon beigelii, 1188, 48 h; procedure, shortened: as §1
[12] = test system: Nakaseomyces glabratus; test: Antifungal activity against Candida glabrata 20/I after 48 hr by microdilution broth method; type: functional; procedure, shortened: as §1
[13] = test system: Trichosporon beigelii; test: Antifungal activity against Trichosporon beigelii 1188 after 24 hr by microdilution broth method; type: functional; conditions: Trichosporon beigelii, 1188, 24 h; procedure, shortened: as §1
[14] = test system: Nakaseomyces glabratus; test: Antifungal activity against Candida glabrata 20/I after 24 hr by microdilution broth method; type: functional; procedure, shortened: as §1
[15] = test system: Pichia kudriavzevii; test: Antifungal activity against Pichia kudriavzevii E 28 after 24 hr by microdilution broth method; type: functional; conditions: E 28, 24 h; procedure, shortened: as §1
[16] = test system: Pichia kudriavzevii; test: Antifungal activity against Pichia kudriavzevii E 28 after 48 hr by microdilution broth method; type: functional; conditions: E 28, 48 h; procedure, shortened: as §1
[17] = test system: Candida tropicalis; test: Antifungal activity against Candida tropicalis 156 after 48 hr by microdilution broth method; type: functional; conditions: Candida tropicalis, 156, 48 h; procedure, shortened: as §1
[18] = test system: Chlorella vulgaris; test: Inhibition of photosynthesis in Chlorella vulgaris chloroplast assessed as reduction of oxygen evolution rate after 4 hr by spectrophotometric analysis; type: functional
[19] = test system: Chlorella vulgaris; test: Inhibition of photosynthesis in Chlorella vulgaris assessed as reduction of chlorophyll production at 0.1 mM/l after 7 days by spectrophotometric analysis; type: functional; conditions: 168 h
Procedure, shortened: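 Statically cultured Chlorella vulgaris suspensions were exposed to 0.1 mmol l⁻¹ compound, with 1% solvent in samples and control. After 7 days, chlorophyll was extracted into N,N-dimethylformamide and quantified spectrophotometrically.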

[20] = test system: Spinacia oleracea; test: Inhibition of photosynthesis in Spinacia oleracea (spinach) chloroplast assessed as reduction of oxygen evolution rate after 4 hr by spectrophotometric analysis; type: functional
Procedure, shortened: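 Oxygen evolution rate was measured in spinach chloroplasts at 30 mg l⁻¹, read spectrophotometrically with 2,6-dichlorophenol–indophenol as electron acceptor.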

Compound	inhibition at 12.5 µg/mL [4] [%]	MIC80 [5] [µM]	MIC80 [10] [µM]	IC50 [18] [µM]	inhibition at 100 µM [19] [%]	IC50 [20] [µM]	other results
O=C(/C=C/c1ccccc1O)c1cnccn1	55	15.6 (≈ 3.53 µg/mL)	31.2 (≈ 7.07 µg/mL)				MIC80 [1]: 125 µM (≈ 28.3 µg/mL); MIC80 [2]: 62.5 µM (≈ 14.1 µg/mL); MIC80 [3]: 62.5 µM (≈ 14.1 µg/mL); MIC80 [6]: 250 µM (≈ 56.6 µg/mL); MIC80 [7]: 125 µM (≈ 28.3 µg/mL); MIC80 [8]: 125 µM (≈ 28.3 µg/mL); MIC80 [9]: 250 µM (≈ 56.6 µg/mL); MIC80 [11]: 250 µM (≈ 56.6 µg/mL); MIC80 [12]: 250 µM (≈ 56.6 µg/mL); MIC80 [13]: 125 µM (≈ 28.3 µg/mL); MIC80 [14]: 125 µM (≈ 28.3 µg/mL); MIC80 [15]: 125 µM (≈ 28.3 µg/mL); MIC80 [16]: 250 µM (≈ 56.6 µg/mL); MIC80 [17]: 250 µM (≈ 56.6 µg/mL)
CCCCc1cnc(C(=O)/C=C/c2ccc(O)c(OC)c2)cn1	45	> 100					
CC(=O)N1CCN(c2ccc(OCC3COC(Cn4ccnc4)(c4ccc(Cl)cc4Cl)O3)cc2)CC1 (centres undefined) [KETOCONAZOLE]		0.24 (≈ 0.128 µg/mL)	1.95 (≈ 1.04 µg/mL)				MIC80 [1]: 3.91 µM (≈ 2.08 µg/mL); MIC80 [2]: ≤ 0.06 µM; MIC80 [3]: ≤ 0.06 µM; MIC80 [6]: 15.6 µM (≈ 8.31 µg/mL); MIC80 [7]: 15.6 µM (≈ 8.31 µg/mL); MIC80 [8]: 7.81 µM (≈ 4.15 µg/mL); MIC80 [9]: 7.81 µM (≈ 4.15 µg/mL); MIC80 [11]: ≤ 0.06 µM; MIC80 [12]: 1.95 µM (≈ 1.04 µg/mL); MIC80 [13]: ≤ 0.06 µM; MIC80 [14]: 0.49 µM (≈ 0.26 µg/mL); MIC80 [15]: 1.95 µM (≈ 1.04 µg/mL); MIC80 [16]: 1.95 µM (≈ 1.04 µg/mL); MIC80 [17]: 7.81 µM (≈ 4.15 µg/mL)
O=C(/C=C/c1ccc(O)cc1)c1cnccn1	42	62.5 (≈ 14.1 µg/mL)	125 (≈ 28.3 µg/mL)				
CCCCc1cnc(C(=O)/C=C/c2ccc(O)cc2)cn1	51	31.2 (≈ 8.82 µg/mL)	62.5 (≈ 17.6 µg/mL)	265	10	306	
CCCCCCCCSc1cc(C(N)=S)ccn1				48	100	72	
CCCc1cnc(C(=O)/C=C/c2ccccc2O)cn1	50	7.81 (≈ 2.1 µg/mL)	7.81 (≈ 2.1 µg/mL)	100	68	187	
CC(C)(C)c1cnc(C(=O)Nc2cccc(O)c2)cn1				329		478	
CCCc1cnc(C(=O)/C=C/c2ccc(O)c(OC)c2)cn1	20	> 125					
NC(=O)c1cnccn1 [PYRAZINAMIDE]	100						
CCCCc1cnc(C(=O)/C=C/c2ccccc2O)cn1	33	3.91 (≈ 1.1 µg/mL)	15.6 (≈ 4.41 µg/mL)	147	89	184	
COc1cc(/C=C/C(=O)c2cnc(CC(C)C)cn2)ccc1O	53	250 (≈ 78.1 µg/mL)					
CCCc1cnc(C(=O)/C=C/c2ccc(O)cc2)cn1	35	31.2 (≈ 8.38 µg/mL)	62.5 (≈ 16.8 µg/mL)	514	12	399	
CCCCc1cnc(C(=O)/C=C/c2ccc(N(C)C)cc2)cn1	0	> 250	> 250				
CN(C)c1ccc(/C=C/C(=O)c2cnccn2)cc1	26	> 62.5	> 62.5				
CC(C)Cc1cnc(C(=O)/C=C/c2ccccc2O)cn1	20	31.2 (≈ 8.82 µg/mL)		63	92	144	
COc1cc(/C=C/C(=O)c2cnccn2)ccc1O	35	125 (≈ 32 µg/mL)					
CC(C)(C)c1ncc(C(=O)Nc2cc(O)cc(Cl)c2)nc1Cl				99		105	
CC(C)Cc1cnc(C(=O)/C=C/c2ccc(O)cc2)cn1	63	> 500	> 500	232	35	235	
CC(C)Cc1cnc(C(=O)/C=C/c2ccc(N(C)C)cc2)cn1	10	250 (≈ 77.4 µg/mL)	> 250				
CCCc1cnc(C(=O)/C=C/c2ccc(N(C)C)cc2)cn1	8	> 250	> 250				
